Results as given in ChEMBL document CHEMBL1149834, “Chromomoric acid derivatives from Tectona philippinensis” (2008).

Legend:
Settings in all cases: read-out: IZ
Pseudomonas aeruginosa [1] = assay: Antibacterial activity against Pseudomonas aeruginosa UPCC 1244 replicate 3 assessed as clearing zone at 30 ug after 24 to 48 hrs; format: functional
Outline: (§1)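 Agar well diffusion. 0.1 mL of bacterial suspension in 0.1% peptone water is spread on prepoured nutrient agar and overlaid with melted NA cooled to 45 °C. Three equidistant 10 mm wells each receive 200 µL of sample in 95% EtOH. Plates are incubated at room temperature and read at 24–48 h. Clearing-zone diameters are measured in mm and averaged.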

Candida albicans [2] = assay: Antifungal activity against Candida albicans UPCC 2168 replicate 3 assessed as clearing zone at 30 ug after 24 to 48 hrs; format: functional
Outline: (§2)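 Yeast is suspended in 0.1% peptone water, and 0.1 mL is spread on glucose yeast peptone agar with a GYP overlay at 45 °C. Three 10 mm wells per plate each get 200 µL of sample in 95% EtOH. Plates are incubated at room temperature and observed after 24–48 h. The mean clearing-zone diameter is recorded in mm.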

[3] = system: Trichophyton mentagrophytes; assay: Antifungal activity against Trichophyton mentagrophytes UPCC 4193 replicate 1 assessed as clearing zone at 30 ug after 3 to 5 days
Escherichia coli [4] = assay: Antibacterial activity against Escherichia coli UPCC 1195 replicate 2 assessed as clearing zone at 30 ug after 24 to 48 hrs; format: functional; outline: as §1
Candida albicans [5] = assay: Antifungal activity against Candida albicans UPCC 2168 replicate 1 assessed as clearing zone at 30 ug after 24 to 48 hrs; format: functional; outline: as §2
Candida albicans [6] = assay: Antifungal activity against Candida albicans UPCC 2168 replicate 2 assessed as clearing zone at 30 ug after 24 to 48 hrs; format: functional; outline: as §2
Escherichia coli [7] = assay: Antibacterial activity against Escherichia coli UPCC 1195 replicate 1 assessed as clearing zone at 30 ug after 24 to 48 hrs; format: functional; outline: as §1
[8] = system: Trichophyton mentagrophytes; assay: Antifungal activity against Trichophyton mentagrophytes UPCC 4193 replicate 2 assessed as clearing zone at 30 ug after 3 to 5 days
[9] = system: Trichophyton mentagrophytes; assay: Antifungal activity against Trichophyton mentagrophytes UPCC 4193 replicate 3 assessed as clearing zone at 30 ug after 3 to 5 days
Pseudomonas aeruginosa [10] = assay: Antibacterial activity against Pseudomonas aeruginosa UPCC 1244 replicate 2 assessed as clearing zone at 30 ug after 24 to 48 hrs; format: functional; outline: as §1
Pseudomonas aeruginosa [11] = assay: Antibacterial activity against Pseudomonas aeruginosa UPCC 1244 replicate 1 assessed as clearing zone at 30 ug after 24 to 48 hrs; format: functional; outline: as §1
Escherichia coli [12] = assay: Antibacterial activity against Escherichia coli UPCC 1195 replicate 3 assessed as clearing zone at 30 ug after 24 to 48 hrs; format: functional; outline: as §1
Bacillus subtilis = assay: Antibacterial activity against Bacillus subtilis UPCC 1149 replicate 1 assessed as clearing zone at 30 ug after 24 to 48 hrs; format: functional; outline: as §1
Staphylococcus aureus = assay: Antibacterial activity against Staphylococcus aureus UPCC 1143 replicate 1 assessed as clearing zone at 30 ug after 24 to 48 hrs; format: functional
Outline: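 Agar well diffusion. Microbe suspended in 0.1% peptone water; 0.1 mL spread on prepoured nutrient agar, overlaid with melted medium cooled to 45 °C. Three 10 mm wells per plate, 200 µL sample in 95% EtOH per well. Incubated at room temperature and read at 24–48 h. Clearing-zone diameter measured in mm.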

| Compound | zone of inhibition at 30 µg/disc (Pseudomonas aeruginosa [1]) | zone of inhibition at 30 µg/disc (Candida albicans [2]) | zone of inhibition at 30 µg/disc [3] | zone of inhibition at 30 µg/disc (Escherichia coli [4]) | zone of inhibition at 30 µg/disc (Candida albicans [5]) | zone of inhibition at 30 µg/disc (Candida albicans [6]) | zone of inhibition at 30 µg/disc (Escherichia coli [7]) | zone of inhibition at 30 µg/disc [8] | zone of inhibition at 30 µg/disc [9] | zone of inhibition at 30 µg/disc (Pseudomonas aeruginosa [10]) | zone of inhibition at 30 µg/disc (Pseudomonas aeruginosa [11]) | zone of inhibition at 30 µg/disc (Escherichia coli [12]) | zone of inhibition at 30 µg/disc (Bacillus subtilis) | zone of inhibition at 30 µg/disc (Staphylococcus aureus) |
| --- | --- | --- | --- | --- | --- | --- | --- | --- | --- | --- | --- | --- | --- | --- |
| CC[C@@H]1O[C@H]1/C=C1/C(=O)C=C[C@@]1(O)CCCC[C@@H]1CCC(=O)O1 | 12 mm | 13 mm | 12 mm | 12 mm | 13 mm | 13 mm | 12 mm | 12 mm | 12 mm | 12 mm | 12 mm | 12 mm |  |  |
| C/C=C/C(=O)C[C@H]1C(=O)C=C[C@@]1(O)CCCC[C@@H]1CCC(=O)O1 | 12 mm | 13 mm | 13 mm | 12 mm | 13 mm | 13 mm | 12 mm | 13 mm | 13 mm | 12 mm | 12 mm | 12 mm |  |  |
| O=C(N[C@H](CO)[C@H](O)c1ccc([N+](=O)[O-])cc1)C(Cl)Cl [CHLORAMPHENICOL] |  |  |  |  |  |  | 23 mm |  |  |  | 14 mm |  | 20 mm | 25 mm |
